ANO1 activ – activates or potentiates the mouse TMEM16A chloride channel | Q8BHY3 | HEK293 TMEM16A/YFP-H148Q/I152L, iodide quench fluorescence; stronger effect = lower value | B-score at 10 µM | 0.3% of 340,000 active;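 active means fluorescence-ratio B-score plate-corrected deviation score at least 3 library SD below zero, with starting fluorescence score within 5 deviations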;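 further: channel opened by trigger with iodide after compound preincubation; score built on the fluorescence ratio of max minus min over baseline; more negative score means more quench and so TMEM16A activation or potentiation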
Target sequence (Q8BHY3 whole entry, looked up): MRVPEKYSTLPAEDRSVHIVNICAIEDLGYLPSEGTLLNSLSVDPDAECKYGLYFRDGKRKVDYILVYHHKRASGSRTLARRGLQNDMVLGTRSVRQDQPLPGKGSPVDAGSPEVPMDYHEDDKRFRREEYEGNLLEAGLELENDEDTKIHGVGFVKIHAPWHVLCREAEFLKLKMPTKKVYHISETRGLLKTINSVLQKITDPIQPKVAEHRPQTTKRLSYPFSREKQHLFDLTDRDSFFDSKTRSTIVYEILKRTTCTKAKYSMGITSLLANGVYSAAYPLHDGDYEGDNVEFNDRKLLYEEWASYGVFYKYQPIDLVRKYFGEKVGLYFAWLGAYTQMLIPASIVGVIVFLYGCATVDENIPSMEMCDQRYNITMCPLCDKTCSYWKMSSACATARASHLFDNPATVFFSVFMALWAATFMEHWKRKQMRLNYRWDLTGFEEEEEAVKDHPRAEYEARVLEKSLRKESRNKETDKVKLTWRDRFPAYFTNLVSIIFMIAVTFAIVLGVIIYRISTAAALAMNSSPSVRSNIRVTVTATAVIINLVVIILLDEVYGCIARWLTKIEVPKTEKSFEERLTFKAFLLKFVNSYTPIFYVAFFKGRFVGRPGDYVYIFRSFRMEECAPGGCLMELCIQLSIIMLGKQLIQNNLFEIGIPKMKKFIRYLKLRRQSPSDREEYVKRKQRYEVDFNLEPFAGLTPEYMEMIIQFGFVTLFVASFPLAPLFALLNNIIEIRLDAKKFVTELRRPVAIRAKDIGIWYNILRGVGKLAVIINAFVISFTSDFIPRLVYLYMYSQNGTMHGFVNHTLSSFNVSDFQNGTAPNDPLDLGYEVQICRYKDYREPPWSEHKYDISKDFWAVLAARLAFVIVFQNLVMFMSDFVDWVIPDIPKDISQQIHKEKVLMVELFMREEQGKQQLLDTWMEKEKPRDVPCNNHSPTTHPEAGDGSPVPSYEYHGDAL
TAAR1 antag – antagonists of human TAAR1; inhibition, % at 3 µM; Q96RJ0; CHO RD-HGA16 TAAR1, Fluo-8 calcium fluorescence, antagonist; 1.5% of 360,000 active;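 active means inhibition above a per-plate cutoff, the mean inhibition of test compounds on that plate plus 3 SD, cut at about 49% in these data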;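 further: 0% = DMSO plus EC80 beta-PEA response and 100% = DMSO alone without agonist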
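Material: CHO RD-HGA16 cells bearing hTAAR1; compound dosing: one-point dosing, 3 µM nominal final; schedule: dye loading 75 min at 37 °C, then 30 min room temperature; measured by: calcium fluorescence with Fluo-8; control set: vehicle and agonist controls; replication: n of 1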
CRFR2-BP antag – CRF-BP/CRF-R2 complex antagonism. inhibition, % at 11.8 µM. AID 588475. 0.59% of 350,000 active. HEK293 CRF-R2/CRF-BP, CRF-induced calcium fluorescence;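 active means inhibition of the ligand-induced calcium signal above about 50% at the single tested concentration, limit read from the data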
CRFR2-BP ag – CRF-BP/CRF-R2 complex agonism; HEK293 CRF-R2/CRF-BP, calcium dye fluorescence (FLIPR); percent of saturating CRF peptide response; activation, % at 13.2 µM; 0.46% of 350,000 active;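 active means activation of at least 50%, plus an integration ratio under a set limit after plate pattern correction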;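 further: plate controls were neutral control wells without compound for no effect and CRF at EC100 for full effect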
ANO1 block – mouse TMEM16A channel inhibition, primary screen; HEK293 TMEM16A/YFP iodide influx fluorescence, ionomycin; normalized B-score (activity score, 25-100; higher = stronger inhibition) at 10 µM; 1.2% of 310,000 active;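 active means ratio plate-corrected score three or more library SD toward inhibition, starting fluorescence score within five deviations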;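 further: score derived from kinetic fluorescence span divided by baseline fluorescence per well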
TAAR1 ag – human TAAR1 agonism. CHO RD-HGA16 TAAR1, Fluo-8 calcium fluorescence; vehicle wells 0%, saturating PEA agonist 100%. activation, % at 3 µM. 0.99% of 360,000 active. AID 624467;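 active means activation above the mean activation of all test compounds in the run plus 3 SD, cut at about 38% in these data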
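test system = CHO RD-HGA16 cells carrying human TAAR1 plus Gα16 | schedule = 17-24 h seeding, 75 min 37 °C dye, 30 min RT | compound dosing = 3 µM single concentration | control set = DMSO and PEA EC100 | replicates = n 1 | signal = Fluo-8 fluorescence, 5 s baseline then 140 s kinetic read | measure = percent activation vs PEA EC100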
nonsel antag count – nonselective antagonism, TAAR1 counter-screen | counterscreen cell line, calcium fluorescence, antagonist mode | 77% of 2,400 active | AID 651780 | inhibition, % at 3 µM | shares compounds with TAAR1 antag; in the data active means inhibition above about 22%;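 further: CHO-Ga16 host cells stimulated with ATP at an EC80 level; 0% = agonist EC80 plus vehicle and 100% = vehicle without agonist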
TAAR1 antag conf – confirmation of human TAAR1 antagonists | shares compounds with TAAR1 antag | TAAR1-expressing cells, fluorescence antagonist read-out | inhibition, % at 3 µM | 40% of 2,400 active; in the data active means inhibition above about 49%;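 further: CHO-Ga16 host cells challenged with agonist PEA near its EC80; 0% = agonist at EC80 plus vehicle and 100% = vehicle with no agonist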
Ga16 nonsel ag – nonselective Ga16 agonism, counter-screen; shares compounds with TAAR1 antag; Ga16-expressing cells, calcium fluorescence, agonist counterscreen; activation, % at 3 µM; 18% of 2,400 active; in the data active means activation above about 12%;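 further: 0% = vehicle wells and 100% = saturating stimulus response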
TAAR1 ag count – activates human TAAR1 in antagonist counter-screen; shares compounds with TAAR1 antag; hTAAR1 cell line, fluorescence activation, agonist mode; activation, % at 3 µM; 2% of 2,400 active; in the data active means activation above about 37%;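 further: CHO cells stably expressing TAAR1 with calcium dye readout; 0% = DMSO vehicle and 100% = full agonist response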
Active calls of the source: *; i = inactive; · = no result given. The list is not random: actives were taken first. Their share in the collection is about 3.9%.

SMILES	ANO1 activ	TAAR1 antag	CRFR2-BP antag	CRFR2-BP ag	ANO1 block	TAAR1 ag	nonsel antag count	TAAR1 antag conf	Ga16 nonsel ag	TAAR1 ag count
COc1cc(/C=N/NC(=O)c2cc(-c3cccc(OC(C)C)c3)nc3ccccc23)ccc1O	i	54*	20	-1	i	1	16	48	4	11
COC(=O)CCCC[C@@H]1O[C@H](CCc2ccccc2)CC2=C1C(=O)OC(C)(C)O2	·	61*	·	·	·	6	26*	50*	4	5
CCNC(=O)CC1C(=O)N(c2cccc(C)c2)C(=O)N1CCC(C)C (stereo unspecified)	i	-33	-5	1	i	2	·	·	·	·
CCOc1ccc(NC(=O)c2ccc(NC(=O)c3ccc(CN4CCOCC4)cc3)cc2)cc1	i	61*	8	1	i	12	29*	47	7	10
CC(=O)c1c[nH]c(C(=O)NCc2ccccc2Cl)c1	i	0	-13	-1	i	0	·	·	·	·
COc1ccc(C2CC(c3ccccc3)Nc3nc(N)nn32)cc1 (stereo unspecified)	i	21	-17	-2	i	1	·	·	·	·
CC(C)(C)OC(=O)CNC(=O)c1[nH]cnc1C(=O)NCCCCCNC(=O)OC(C)(C)C	i	68*	-3	-1	i	29	41*	60*	16*	16
COc1ccc(Cl)cc1Cn1c(C)c(C(=O)NCc2ccc3c(c2)OCCO3)sc1=O	·	56*	·	·	·	7	23*	39	7	7
COc1ccc(CN2C(=O)CN(S(C)(=O)=O)CC2(C)C(=O)NC(C)C)cc1OC (stereo unspecified)	·	-9	·	·	·	9	·	·	·	·
O=C(CCCc1ccccc1)NCCc1ccc(F)cc1	i	-10	-1	-1	i	1	·	·	·	·
CCOc1cc(NC(=S)NC)c(OCC)cc1NC(=O)c1cccs1	i	54*	-3	0	i	11	4	6	0	1
COc1ccc(C)cc1S(=O)(=O)NNc1nc(C)cc(C)n1	i	-10	9	-2	·	2	·	·	·	·
O=C(CN1C(=O)NC2(CCCC2)C1=O)Nc1nc(-c2ccc(F)cc2)cs1	i	51*	-58	-2	i	24	23*	33	10	17
COc1cccc(NC(=O)CN(C)C(=O)c2ccc(-c3ccccc3Cl)o2)c1	i	-3	-12	0	i	4	·	·	·	·
COc1ccnc(Oc2ccc(F)cc2)c1C(=O)N/C=N/OCc1ccccc1	i	10	-16	3	i	10	·	·	·	·
CC(C)(C)c1ccc(C(=O)Nc2ccc(Cl)cc2)cc1	i	11	29	11	i	3	·	·	·	·
O=C(NC1CC2CCCC(C1)N2C(=S)NCCc1ccccc1)C1CC1 (stereo unspecified)	i	-5	-30	7	i	11	·	·	·	·
CCOc1ccc(NC(=O)CN(C)C(=O)c2cc(-c3ccncc3)nc3ccccc23)cc1OCC	i	67*	-8	-2	i	8	30*	43	7	7
CC(C)CN(C(=O)CSc1nc2ccccc2c(=O)n1C)C1CCS(=O)(=O)C1 (stereo unspecified)	i	10	6	-1	·	1	·	·	·	·
COc1ccc(/C(C)=N/NC2=NCCN2)cc1Cl	i	-24	-4	8	i	1	·	·	·	·

Compound activity as filed in PubChem.
